Assay results from different studies.
Protocols differ between the studies behind these lines.
Oprd1: Delta-type opioid receptor (Oprd1, Rattus norvegicus, UniProt P33533)
MAP4K1: Mitogen-activated protein kinase kinase kinase kinase 1 (MAP4K1, Homo sapiens, UniProt Q92918)
CTSB: Cathepsin B (CTSB, Homo sapiens, UniProt P07858)

| Structure (SMILES) | target | assay | conditions | quantity | result |
| --- | --- | --- | --- | --- | --- |
| CN1CCN(c2ccc(Nc3nccc(-c4cccc([N+](=O)[O-])c4)n3)cc2C(F)(F)F)CC1 | Cyclin-dependent kinase 2 homolog (CRK2, Plasmodium falciparum, UniProt P61075) | cell-free assay | 10 µM | remaining signal | 93% |
| OC[C@H]1CNCCN1C[C@@H]1CCCN1C[C@H](CC1CCCCC1)N1CCN(CCc2ccc(Cl)c(Cl)c2)[C@H](Cc2ccc(O)cc2)C1 | Oprd1 | ligand displacement, radioligand | 0.5 µM, 2 h, pH 7.5, cell membranes | remaining binding | 88% |
| C#Cc1n[nH]c2c(-c3cn([C@@H](C)c4ccccc4)c(=O)[nH]c3=O)cc(F)cc12 | Tyrosine-protein kinase ZAP-70 (ZAP70, Homo sapiens, UniProt P43403) | enzyme activity, inhibitor | 0.1 µM | inhibition | 2% |
| N#Cc1ccc(NCCNCC(=O)N2N=CCC2C#N)nc1 (centres unmarked) | Dipeptidyl peptidase 9 (DPP9, Homo sapiens, UniProt Q86TI2) | enzyme activity, inhibitor | 10 µM | inhibition | 87% |
| C#Cc1n[nH]c2c(-c3cn(C(C)c4ccccn4)c(=O)[nH]c3=O)cc(F)cc12 (centres unmarked) | Cyclin-dependent kinase 2, with cyclin E1 (CDK2, Homo sapiens, UniProt P24941) | enzyme activity, inhibitor | 1 µM | inhibition | -13.7% |
| CC[C@@H](C)[C@@H]1CN([C@H](Cc2ccc3ccccc3c2)CN2CCC[C@H]2CN2CCNC[C@@H]2CO)CCN1CCc1ccc(Cl)c(Cl)c1 | Oprd1 | ligand displacement, radioligand | 0.5 µM, 2 h, pH 7.5, cell membranes | remaining binding | 87.7% |
| CC(C)N1CCC[C@H]1CNC(=O)c1cn(C2CCCC2)c(=O)c2c1c1ccccc1n2C | Platelet-activating factor receptor (PTAFR, Homo sapiens, UniProt P25105) | ligand displacement, radioligand | 10 µM | inhibition | 7% |
| CCN(CC)CCCC[C@H](NC(=O)[C@H](CC(C)C)NC(=O)[C@H](C)NC(=O)[C@H](Cc1ccccc1)NC(=O)c1ccc(C(C)(C)C)cc1)C(=O)N[C@@H](CO)C(=O)OC | 5-hydroxytryptamine receptor 7 (HTR7, Homo sapiens, UniProt P34969) | ligand displacement, radioligand | 10 µM | remaining binding | 92.2% |
| Cc1nn(C)cc1-c1nc2c(N3CCN(Cc4ccc(Cl)cc4)CC3)c(Cl)cnc2[nH]1 | MAP4K1 | binding, competition with immobilised ligand | 1 µM | remaining binding | 74% |
| OC[C@H]1CNCCN1C[C@@H]1CCCN1C[C@H](CC1CCCCC1)N1CCN(CCC23CC4CC(CC(C4)C2)C3)[C@H](Cc2ccc(O)cc2)C1 | Oprd1 | ligand displacement, radioligand | 0.5 µM, 2 h, pH 7.5, cell membranes | remaining binding | 96.1% |
| CC[C@H](NC(=O)OCc1ccccc1)C(=O)N[C@H](C(=O)N[C@@H](CC(C)C)C(=O)N(C)N(C#N)CCC(N)=O)C(C)(C)C | CTSB | enzyme activity, inhibitor | – | kon | 8400 M⁻¹ s⁻¹ |
| CCOC(=O)c1ccc(OC(=O)CCCCCNC(=N)N)cc1 | CTSB | enzyme activity, inhibitor | 10 µM | inhibition | 0% |
| CC[C@@H](C)[C@@H]1CN([C@@H](CC2CCCCC2)CN2CCC[C@H]2CN2CCNC[C@@H]2CO)CCN1CCc1ccc(Cl)c(Cl)c1 | Oprd1 | ligand displacement, radioligand | 0.5 µM, 2 h, pH 7.5, cell membranes | remaining binding | 94% |
| COc1ncccc1-c1cnn2ccc(N3CCN(C(=O)OC(C)C)CC3)nc12 | MAP4K1 | binding, competition with immobilised ligand | 1 µM | remaining binding | 80% |
| CN(C)C(=O)COC(=O)Cc1ccc(OC(=O)c2ccc(NC(=N)N)cc2)cc1 | Ubiquitin carboxyl-terminal hydrolase 14 (USP14, Homo sapiens, UniProt P54578) | enzyme activity, inhibitor | 10 µM | inhibition | 0% |
| COc1cc(Cl)c(C(=O)N[C@@H](CN[C@H]2CC[C@@H](N)CC2)Cc2ccc(C#N)cc2)cc1-c1ccc(CN[C@H](C)c2ccc(C)cc2)o1 | MAP kinase-activated protein kinase 3 (MAPKAPK3, Homo sapiens, UniProt Q16644) | enzyme activity, inhibitor | 1 µM | remaining activity | 107% |
| Nc1ncc(-c2nc(N3CCOCC3)nc(N3CCOCC3)n2)c(C(F)F)n1 | Cyclin-dependent kinase 8 (CDK8, Homo sapiens, UniProt P49336) | binding, competition with immobilised ligand | 10 µM | remaining binding | 100% |
